From ChEMBL document CHEMBL4007456, “Heterocyclyl Tetracyclines. 1. 7-Trifluoromethyl-8-Pyrrolidinyltetracyclines: Potent, Broad Spectrum Antibacterial Agents with Enhanced Activity against Pseudomonas aeruginosa” (2017)
Converted amounts (≈) assume the structure as drawn.

Key:
Assay type in all cases: functional
Enterococcus faecium = experiment: Antibacterial activity against gram-positive Enterococcus faecium EFm404 harboring tet(M) by CLSI method
Summary of the method: (§1)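 CLSI broth microdilution MIC in fresh cation-adjusted Mueller Hinton broth, supplemented with defibrinated horse blood where appropriate. Compounds serially diluted in sterile deionized water. Runs accepted when comparator antibiotics against ATCC quality-control strains fell within recommended ranges.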

Staphylococcus aureus [1] = experiment: Antibacterial activity against gram-positive Staphylococcus aureus SA101 by CLSI method
Summary of the method: (§2)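 Broth microdilution MIC per CLSI in cation-adjusted Mueller Hinton broth, prepared fresh and held at 4 °C. Defibrinated horse blood added where appropriate. Compounds serially diluted in sterile deionized water. Strains from ATCC unless otherwise noted. Runs accepted when comparator antibiotics fell within QC ranges for ATCC quality control strains.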

Escherichia coli [2] = experiment: Antibacterial activity against gram-negative Escherichia coli EC155 harboring tet(A) by CLSI method; summary of the method: as §1
Pseudomonas aeruginosa = experiment: Antibacterial activity against gram-negative Pseudomonas aeruginosa PA555 by CLSI method; summary of the method: as §2
Acinetobacter baumannii = experiment: Antibacterial activity against gram-negative Acinetobacter baumannii AB250 by CLSI method; summary of the method: as §2
Proteus mirabilis = experiment: Antibacterial activity against gram-negative Proteus mirabilis PM385 by CLSI method; summary of the method: as §2
Burkholderia cenocepacia = experiment: Antibacterial activity against gram-negative Burkholderia cenocepacia BC240 by CLSI method
Summary of the method: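 Defibrinated horse blood added where appropriate. Compounds serially diluted in sterile deionized water. Strains from ATCC unless otherwise noted. Runs accepted when comparator antibiotics fell within QC ranges for ATCC quality control strains.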

Staphylococcus aureus [3] = experiment: Antibacterial activity against gram-positive Staphylococcus aureus SA161 harboring tet(M) by CLSI method; summary of the method: as §1
[4] = test system: Stenotrophomonas maltophilia; experiment: Antibacterial activity against gram-negative Stenotrophomonas maltophilia SM256 by CLSI method; summary of the method: as §2
Klebsiella pneumoniae = experiment: Antibacterial activity against gram-negative Klebsiella pneumoniae KP457 harboring blacTX-M-15 extended spectrum beta-lactamase gene by CLSI method; summary of the method: as §1
Enterococcus faecalis = experiment: Antibacterial activity against gram-positive Enterococcus faecalis EFs327 harboring tet(M) by CLSI method; summary of the method: as §1
Enterobacter cloacae = experiment: Antibacterial activity against gram-negative Enterobacter cloacae EC1603 harboring tet(A) by CLSI method; summary of the method: as §1
Streptococcus pneumoniae = experiment: Antibacterial activity against gram-positive Streptococcus pneumoniae SP160 harboring tet(M) by CLSI method; summary of the method: as §1
Staphylococcus aureus [5] = experiment: Antibacterial activity against gram-positive Staphylococcus aureus SA158 harboring tet(K) by CLSI method; summary of the method: as §1
Escherichia coli [6] = experiment: Antibacterial activity against gram-negative Escherichia coli EC107 by CLSI method; summary of the method: as §2

Structure (SMILES)	MIC (Enterococcus faecium) [mg/L]	MIC (Staphylococcus aureus [1]) [mg/L]	MIC (Escherichia coli [2]) [mg/L]	MIC (Pseudomonas aeruginosa) [mg/L]	MIC (Acinetobacter baumannii) [mg/L]	MIC (Proteus mirabilis) [mg/L]	MIC (Burkholderia cenocepacia) [mg/L]	MIC (Staphylococcus aureus [3]) [mg/L]	MIC [4] [mg/L]	MIC (Klebsiella pneumoniae) [mg/L]	MIC (Enterococcus faecalis) [mg/L]	MIC (Enterobacter cloacae) [mg/L]	MIC (Streptococcus pneumoniae) [mg/L]	MIC (Staphylococcus aureus [5]) [mg/L]	MIC (Escherichia coli [6]) [mg/L]
CN(C)[C@@H]1C(O)=C(C(N)=O)C(=O)[C@@]2(O)C(O)=C3C(=O)c4c(O)cc([C@@H]5CCCN5)c(F)c4C[C@H]3C[C@@H]12	4 (≈ 7.98 µM)	0.5 (≈ 0.997 µM)	16 (≈ 31.9 µM)	8 (≈ 16 µM)	32 (≈ 63.8 µM)	0.25 (≈ 0.498 µM)	> 32	> 32	8 (≈ 16 µM)	0.5 (≈ 0.997 µM)	32 (≈ 63.8 µM)	32 (≈ 63.8 µM)	1 (≈ 1.99 µM)	0.125 (≈ 0.249 µM)	0.125 (≈ 0.249 µM)
CN(C)[C@@H]1C(O)=C(C(N)=O)C(=O)[C@@]2(O)C(O)=C3C(=O)c4c(O)cc([C@@H]5CCCN5)cc4C[C@H]3C[C@@H]12	16 (≈ 33.1 µM)	4 (≈ 8.27 µM)	4 (≈ 8.27 µM)	16 (≈ 33.1 µM)	> 32	0.25 (≈ 0.517 µM)	> 32	> 32	32 (≈ 66.2 µM)	0.5 (≈ 1.03 µM)	> 32	4 (≈ 8.27 µM)	8 (≈ 16.5 µM)	0.5 (≈ 1.03 µM)	0.25 (≈ 0.517 µM)
CN(C)[C@@H]1C(O)=C(C(N)=O)C(=O)[C@@]2(O)C(O)=C3C(=O)c4c(O)cc([C@@H]5CCCN5CC5CC5)c(C(F)(F)F)c4C[C@H]3C[C@@H]12	1 (≈ 1.65 µM)	0.5 (≈ 0.826 µM)	2 (≈ 3.3 µM)	> 32	4 (≈ 6.6 µM)	8 (≈ 13.2 µM)	16 (≈ 26.4 µM)	1 (≈ 1.65 µM)	4 (≈ 6.6 µM)	16 (≈ 26.4 µM)	1 (≈ 1.65 µM)	32 (≈ 52.8 µM)	0.0312 (≈ 0.0515 µM)	0.125 (≈ 0.206 µM)	1 (≈ 1.65 µM)
CN(C)c1c(C2CCCN2)cc(O)c2c1C[C@H]1C[C@H]3[C@H](N(C)C)C(O)=C(C(N)=O)C(=O)[C@@]3(O)C(O)=C1C2=O (stereo not given in full)	–	2 (≈ 3.8 µM)	32 (≈ 60.8 µM)	–	> 32	–	> 32	32 (≈ 60.8 µM)	32 (≈ 60.8 µM)	–	–	–	2 (≈ 3.8 µM)	1 (≈ 1.9 µM)	2 (≈ 3.8 µM)
CCN1CCC[C@H]1c1cc(O)c2c(c1C(F)(F)F)C[C@H]1C[C@H]3[C@H](N(C)C)C(O)=C(C(N)=O)C(=O)[C@@]3(O)C(O)=C1C2=O	0.125 (≈ 0.216 µM)	0.0312 (≈ 0.0538 µM)	0.5 (≈ 0.863 µM)	32 (≈ 55.2 µM)	1 (≈ 1.73 µM)	4 (≈ 6.9 µM)	8 (≈ 13.8 µM)	1 (≈ 1.73 µM)	1 (≈ 1.73 µM)	4 (≈ 6.9 µM)	0.5 (≈ 0.863 µM)	4 (≈ 6.9 µM)	≤ 0.0156	≤ 0.0156	≤ 0.0156
CC1CCN(C)C1c1cc(O)c2c(c1C(F)(F)F)C[C@H]1C[C@H]3[C@H](N(C)C)C(O)=C(C(N)=O)C(=O)[C@@]3(O)C(O)=C1C2=O (stereo not given in full)	2 (≈ 3.45 µM)	0.5 (≈ 0.863 µM)	2 (≈ 3.45 µM)	32 (≈ 55.2 µM)	8 (≈ 13.8 µM)	8 (≈ 13.8 µM)	16 (≈ 27.6 µM)	4 (≈ 6.9 µM)	1 (≈ 1.73 µM)	4 (≈ 6.9 µM)	4 (≈ 6.9 µM)	2 (≈ 3.45 µM)	≤ 0.0156	0.0312 (≈ 0.0538 µM)	0.0625 (≈ 0.108 µM)
CCCN1CCC[C@H]1c1cc(O)c2c(c1C(F)(F)F)C[C@H]1C[C@H]3[C@H](N(C)C)C(O)=C(C(N)=O)C(=O)[C@@]3(O)C(O)=C1C2=O	1 (≈ 1.68 µM)	0.25 (≈ 0.421 µM)	2 (≈ 3.37 µM)	> 32	4 (≈ 6.74 µM)	8 (≈ 13.5 µM)	16 (≈ 27 µM)	1 (≈ 1.68 µM)	4 (≈ 6.74 µM)	16 (≈ 27 µM)	1 (≈ 1.68 µM)	32 (≈ 53.9 µM)	≤ 0.0156	0.125 (≈ 0.211 µM)	1 (≈ 1.68 µM)
COc1c(C2CCCN2)cc(O)c2c1C[C@H]1C[C@H]3[C@H](N(C)C)C(O)=C(C(N)=O)C(=O)[C@@]3(O)C(O)=C1C2=O (stereo not given in full)	16 (≈ 31.2 µM)	8 (≈ 15.6 µM)	> 32	32 (≈ 62.3 µM)	> 32	4 (≈ 7.79 µM)	> 32	> 32	> 32	2 (≈ 3.89 µM)	32 (≈ 62.3 µM)	> 32	4 (≈ 7.79 µM)	2 (≈ 3.89 µM)	2 (≈ 3.89 µM)
CN(C)[C@@H]1C(O)=C(C(N)=O)C(=O)[C@@]2(O)C(O)=C3C(=O)c4c(O)cc(C5CCCN5)c(OC(F)(F)F)c4C[C@H]3C[C@@H]12 (stereo not given in full)	0.125 (≈ 0.22 µM)	0.125 (≈ 0.22 µM)	8 (≈ 14.1 µM)	8 (≈ 14.1 µM)	2 (≈ 3.52 µM)	1 (≈ 1.76 µM)	8 (≈ 14.1 µM)	2 (≈ 3.52 µM)	2 (≈ 3.52 µM)	0.25 (≈ 0.441 µM)	1 (≈ 1.76 µM)	16 (≈ 28.2 µM)	≤ 0.0156	≤ 0.0156	≤ 0.0156
CC(C)N1CCC[C@H]1c1cc(O)c2c(c1C(F)(F)F)C[C@H]1C[C@H]3[C@H](N(C)C)C(O)=C(C(N)=O)C(=O)[C@@]3(O)C(O)=C1C2=O	0.25 (≈ 0.421 µM)	0.125 (≈ 0.211 µM)	1 (≈ 1.68 µM)	32 (≈ 53.9 µM)	2 (≈ 3.37 µM)	4 (≈ 6.74 µM)	16 (≈ 27 µM)	2 (≈ 3.37 µM)	4 (≈ 6.74 µM)	8 (≈ 13.5 µM)	0.5 (≈ 0.842 µM)	16 (≈ 27 µM)	≤ 0.0156	0.0625 (≈ 0.105 µM)	0.125 (≈ 0.211 µM)
CC1CCC(c2cc(O)c3c(c2C(F)(F)F)C[C@H]2C[C@H]4[C@H](N(C)C)C(O)=C(C(N)=O)C(=O)[C@@]4(O)C(O)=C2C3=O)N1 (stereo not given in full)	0.25 (≈ 0.442 µM)	0.125 (≈ 0.221 µM)	0.5 (≈ 0.884 µM)	8 (≈ 14.1 µM)	0.5 (≈ 0.884 µM)	0.5 (≈ 0.884 µM)	4 (≈ 7.07 µM)	1 (≈ 1.77 µM)	0.25 (≈ 0.442 µM)	0.25 (≈ 0.442 µM)	1 (≈ 1.77 µM)	8 (≈ 14.1 µM)	≤ 0.0156	≤ 0.0156	≤ 0.0156
CC(C)CN1CCC[C@H]1c1cc(O)c2c(c1C(F)(F)F)C[C@H]1C[C@H]3[C@H](N(C)C)C(O)=C(C(N)=O)C(=O)[C@@]3(O)C(O)=C1C2=O	1 (≈ 1.65 µM)	2 (≈ 3.29 µM)	> 32	> 32	> 32	> 32	> 32	2 (≈ 3.29 µM)	> 32	> 32	1 (≈ 1.65 µM)	> 32	0.5 (≈ 0.823 µM)	1 (≈ 1.65 µM)	4 (≈ 6.58 µM)
CC1CCNC1c1cc(O)c2c(c1C(F)(F)F)C[C@H]1C[C@H]3[C@H](N(C)C)C(O)=C(C(N)=O)C(=O)[C@@]3(O)C(O)=C1C2=O (stereo not given in full)	0.5 (≈ 0.884 µM)	0.125 (≈ 0.221 µM)	2 (≈ 3.54 µM)	8 (≈ 14.1 µM)	1 (≈ 1.77 µM)	2 (≈ 3.54 µM)	4 (≈ 7.07 µM)	8 (≈ 14.1 µM)	0.5 (≈ 0.884 µM)	1 (≈ 1.77 µM)	1 (≈ 1.77 µM)	2 (≈ 3.54 µM)	≤ 0.0156	≤ 0.0156	≤ 0.0156
CN(C)[C@@H]1C(O)=C(C(N)=O)C(=O)[C@@]2(O)C(O)=C3C(=O)c4c(O)cc([C@@H]5CCCN5C)c(C(F)(F)F)c4C[C@H]3C[C@@H]12	–	0.125 (≈ 0.221 µM)	0.5 (≈ 0.884 µM)	8 (≈ 14.1 µM)	0.25 (≈ 0.442 µM)	–	4 (≈ 7.07 µM)	2 (≈ 3.54 µM)	0.125 (≈ 0.221 µM)	2 (≈ 3.54 µM)	–	–	≤ 0.0156	≤ 0.0156	0.0312 (≈ 0.0552 µM)
